From PubChem
Sampled rows, rich in hits. Any-hit rate of the full collection: about 2.5%.
SENP8 block-1: SENP8 (human) protease inhibition; Q96LD8; recombinant SENP8, Nedd8 substrate fluorescence; inhibition, % at 20 µM; 360,000 compounds, 0.64% hits; in the data active = inhibition mostly above about 40%, no sharp cut-off; inactive = mostly below about 27%
Target sequence (Q96LD8 whole entry, looked up): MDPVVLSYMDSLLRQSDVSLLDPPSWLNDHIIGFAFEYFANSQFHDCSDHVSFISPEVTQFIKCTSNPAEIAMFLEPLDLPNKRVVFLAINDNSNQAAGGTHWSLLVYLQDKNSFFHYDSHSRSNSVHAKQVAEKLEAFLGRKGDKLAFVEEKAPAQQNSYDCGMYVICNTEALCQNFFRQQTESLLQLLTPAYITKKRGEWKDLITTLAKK
SENP1 FRET inh: blocks the human SENP1 SUMO protease catalytic domain; Q9P0U3; recombinant SENP1 catalytic domain, CyPet-SUMO1-YPet FRET cleavage; inhibition, % at 10 µM; 360,000 compounds, 0.21% hits;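 active = inhibition at least 30% at 10 µM, raw YFP signal under a set limit, fluorescence ratio 0.5 to 1.5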
Target sequence (Q9P0U3 419-644 limits assumed): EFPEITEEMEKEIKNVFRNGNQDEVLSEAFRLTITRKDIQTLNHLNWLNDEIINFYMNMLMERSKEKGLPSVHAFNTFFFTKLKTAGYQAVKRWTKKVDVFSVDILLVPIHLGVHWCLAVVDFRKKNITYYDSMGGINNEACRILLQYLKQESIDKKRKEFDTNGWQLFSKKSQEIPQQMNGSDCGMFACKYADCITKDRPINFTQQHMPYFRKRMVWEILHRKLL
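Test system: recombinant human SENP1 catalytic domain, His6-tagged / Medium: pH 8 Tris buffer with EDTA, NaCl, BME, BSA, NP40, catalase / Also added: SUMO1 FRET substrate flanked by Cypet and Ypet, 25 nM / Times: 50 min reaction at room temperature / Signal: FRET, CFP and YFP emission / Control set: no-enzyme low control and enzyme-plus-DMSO high control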
SENP7 inh: inhibitors of human SENP7 protease; Q9BQF6; recombinant SENP7, Z-RLRGG-aminoluciferin luminescence, 40 min; inhibition, % at 5 µM; 330,000 compounds, 1.5% hits; AID 434973;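 active = inhibition above about 50% at the single test dose, limit read from the data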
SENP6 inh: SENP6 protease inhibition; Recombinant SENP6 catalytic domain, aminoluciferin luminescence; inhibition, % at 10 µM; 330,000 compounds, 1.8% hits; AID 2599;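 active = inhibition above about 50% at the single tested dose, limit read from the data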
SENP8 block-2: SENP8 protease inhibition; purified SENP8, Z-RLRGG-aminoluciferin cleavage, luminescence; inhibition, % at 10 µM; 330,000 compounds, 1.2% hits; in the data active = inhibition above about 50%
SENP8 confirm: human SENP8 inhibition, confirmed | AID 488912 | inhibition, % at 12.5 µM | shares compounds with SENP7 inh | 6,200 compounds, 40% hits | Recombinant SENP8, Z-RLRGG-aminoluciferin luminescence, 60 min;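 active = mean inhibition across replicates above about 50%, limit read from the data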
SENP6 conf: confirmation of human SENP6 protease inhibitors. shares compounds with SENP7 inh. recombinant SENP6, Z-RLRGG-aminoluciferin luminescence. inhibition, % at 12.5 µM. 6,200 compounds, 58% hits
SENP7 confirm: human SENP7 inhibition, confirmed; 6,200 compounds, 69% hits; inhibition, % at 12.5 µM; shares compounds with SENP7 inh; AID 488917; recombinant SENP7, Z-RLRGG-aminoluciferin luminescence, 40 min
Casp3 SENP sel: selectivity test for SENP inhibitors: human caspase-3 inhibition; inhibition, % at 12.5 µM; 6,200 compounds, 60% hits; purified caspase-3, Z-DEVD-aminoluciferin luminescence, 60 min; shares compounds with SENP7 inh;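 active = mean inhibition above about 50%, limit read from the data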
Target sequence (P42574 28-227 limits assumed): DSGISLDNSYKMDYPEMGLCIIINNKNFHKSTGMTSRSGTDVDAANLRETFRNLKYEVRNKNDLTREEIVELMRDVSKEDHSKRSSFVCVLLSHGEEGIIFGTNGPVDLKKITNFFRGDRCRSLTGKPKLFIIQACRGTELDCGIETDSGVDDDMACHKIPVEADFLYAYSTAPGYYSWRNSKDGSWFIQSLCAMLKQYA
SENP luc ctr: luminescence interference (SENP counter-screen). shares compounds with SENP7 inh. 6,200 compounds, 39% hits. AID 488919. Pre-incubated SENP8/Z-RLRGG-aminoluciferin, luciferase luminescence interference. inhibition, % at 12.5 µM;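 active = mean inhibition above about 50% when retested at one dose, limit read from the data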
Of the large screens only hits and unclear results are named; the others gave an inactive call (follow-up assays come after a bar, where shown).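 Rule for the calls, unless noted: active = mean inhibition above about 50% in the one-dose retest (limit read from the data); inactive = the rest.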

c1ccc(-c2noc(-c3cccc4ccccc34)n2)nc1	SENP7 inh 90, SENP6 inh 96, SENP8 block-2 89 | SENP8 confirm 93 | SENP6 conf 95 | SENP7 confirm 101 | Casp3 SENP sel 90 | SENP luc ctr 94
Cc1cc(C)c(NC(=O)CO/N=C2\CCCc3nonc32)c(C)c1	none
O=C(O)c1ccc(NCCC2=CCCCC2)c([N+](=O)[O-])c1	SENP6 inh 85.6, SENP8 block-2 81.9 | SENP8 confirm inactive | SENP6 conf 86.8 | SENP7 confirm 96.9 | Casp3 SENP sel 88.3 | SENP luc ctr 78.0
Cc1cccc(N/C=C/C(=O)c2cccs2)c1C	SENP7 inh 94, SENP6 inh 95, SENP8 block-2 95 | SENP8 confirm inactive | SENP6 conf 99 | SENP7 confirm 102 | Casp3 SENP sel 95 | SENP luc ctr 95
COC/C=C/C1=CC2=CC(=O)C(C)(OC(=O)c3cnc4ccccc4n3)C(=O)C2=CN1CCc1ccccn1 (centres undefined)	none (no result: SENP8 block-1, SENP1 FRET inh)
CCc1ccc(C(=O)Nc2nc3ccccc3[nH]2)cc1	SENP7 inh 97.4, SENP6 inh 95.7, SENP8 block-2 93.6 | SENP8 confirm 55.5 | SENP6 conf 76.1 | SENP7 confirm 86.4 | Casp3 SENP sel 84.2 | SENP luc ctr inactive
CCOc1ccc(C(=O)Nc2nc(C)c(C(=O)OC)s2)cc1	SENP7 inh 92, SENP6 inh 54 | SENP8 confirm inactive | SENP6 conf inactive | SENP7 confirm inactive | Casp3 SENP sel inactive | SENP luc ctr inactive
O=C(c1cccs1)N1CCN(c2nc3c(F)cc(F)cc3s2)CC1	none
O=S(=O)(O)c1ccc(N=Nc2ccccc2)cc1	SENP7 inh 51, SENP6 inh 67, SENP8 block-2 52 | SENP8 confirm inactive | SENP6 conf inactive | SENP7 confirm 71 | Casp3 SENP sel 76 | SENP luc ctr 53
COc1ccc(/C=C2\CCc3ccccc3C2=O)cc1O	SENP7 inh 95, SENP6 inh 99, SENP8 block-2 95 | SENP8 confirm 96 | SENP6 conf 99 | SENP7 confirm 101 | Casp3 SENP sel 92 | SENP luc ctr 95
O=C(Nc1nc2ccccc2[nH]1)c1cc(F)cc(F)c1	SENP7 inh 54.2, SENP6 inh 55.4 | SENP8 confirm inactive | SENP6 conf inactive | SENP7 confirm 73.0 | Casp3 SENP sel 66.0 | SENP luc ctr inactive
Cc1cc(C)cc(C(=O)Nc2nc3ccccc3[nH]2)c1	none
CCc1ccc(C(O)c2ncc(-c3cccc(OC)c3)[nH]2)cc1 (centres undefined)	none (no result: SENP7 inh, SENP6 inh, SENP8 block-2)
O=C1CCC(=O)N1c1ccc(-c2nc3ccccc3s2)cc1	SENP7 inh 94, SENP6 inh 89, SENP8 block-2 70 | SENP8 confirm inactive | SENP6 conf 62 | SENP7 confirm 83 | Casp3 SENP sel 72 | SENP luc ctr inactive
CC(C)=CC(=O)Nc1ccc(OCc2ccccc2)cc1	SENP7 inh 57.5, SENP6 inh 72.5 | SENP8 confirm inactive | SENP6 conf inactive | SENP7 confirm 75.6 | Casp3 SENP sel inactive | SENP luc ctr inactive
Cc1ccccc1N1C(=O)C2CCCN2C1=S (centres undefined)	none
COC(=O)c1ccc(Cn2nc(-c3cc(C)ccc3C)ccc2=O)cc1	none
O=C(O)c1ccc(CSc2nc3ccccc3o2)cc1	SENP6 inh 74.6, SENP8 block-2 54.3 | SENP8 confirm 65.9 | SENP6 conf 63.7 | SENP7 confirm 85.6 | Casp3 SENP sel 82.6 | SENP luc ctr 69.8
O=[N+]([O-])c1ccc(Cl)c(CN2CCN(c3ncc(Cc4ccccc4)cn3)CC2)c1	none (no result: SENP7 inh, SENP6 inh, SENP8 block-2)
COC(=O)Cn1ccnc1[N+](=O)[O-]	none (no result: SENP7 inh, SENP6 inh, SENP8 block-2)
O=C(NCCOc1ccccc1)c1ccc2n[nH]nc2c1	SENP6 inh 58, SENP8 block-2 50 | SENP8 confirm 68 | SENP6 conf 68 | SENP7 confirm 87 | Casp3 SENP sel 87 | SENP luc ctr 72
Clc1ccccc1N=C1NN=C(c2cccs2)CS1	SENP7 inh 74, SENP6 inh 68, SENP8 block-2 77 | SENP8 confirm 85 | SENP6 conf 86 | SENP7 confirm 97 | Casp3 SENP sel 69 | SENP luc ctr 77
CCOC(=O)c1sc(NC(=O)c2ccc3nc[nH]c3c2)nc1C	SENP7 inh 75, SENP6 inh 81, SENP8 block-2 73 | SENP8 confirm inactive | SENP6 conf 72 | SENP7 confirm inactive | Casp3 SENP sel inactive | SENP luc ctr inactive
c1ccc(-c2cn3nc(-c4ccccc4)sc3n2)cc1	SENP7 inh 93, SENP8 block-2 85 | SENP8 confirm inactive | SENP6 conf inactive | SENP7 confirm inactive | Casp3 SENP sel inactive | SENP luc ctr inactive
O=C(NC1CC2CCC(C1)N2Cc1ccccc1)c1ccccc1Cl (centres undefined)	none
CC(C)=CC(=O)Nc1ccc(Br)cc1	SENP7 inh 54.1 | SENP8 confirm inactive | SENP6 conf inactive | SENP7 confirm 83.4 | Casp3 SENP sel 60.9 | SENP luc ctr 59.5
Cc1ccc(OCC(=O)Nc2cccc(C)n2)c(C)c1	SENP7 inh 65, SENP6 inh 74 | SENP8 confirm inactive | SENP6 conf 67 | SENP7 confirm 90 | Casp3 SENP sel 69 | SENP luc ctr inactive
Cc1onc(-c2ccccc2Cl)c1C(=O)NCc1cccnc1	none
O=C(/C=C/c1ccc([N+](=O)[O-])cc1)Nc1cccnc1	SENP7 inh 58, SENP6 inh 71 | SENP8 confirm inactive | SENP6 conf 64 | SENP7 confirm 92 | Casp3 SENP sel 77 | SENP luc ctr inactive
CCCn1nc(C(=O)NNC(=O)CCCOc2ccc(C)cc2)c2ccccc2c1=O	none
O=C1/C(=C\c2ccc(O)cc2)SC(=S)N1/N=C/c1ccc(O)cc1	SENP1 FRET inh 77, SENP7 inh 83, SENP6 inh 98, SENP8 block-2 90 | SENP8 confirm inactive | SENP6 conf inactive | SENP7 confirm inactive | Casp3 SENP sel inactive | SENP luc ctr 57
CC(C(=O)NC(C)(C)C)n1c(C(c2ccccc2)c2ccccc2)nc2ccccc21 (centres undefined)	none (no result: SENP7 inh, SENP6 inh, SENP8 block-2)
COc1ccc(-c2cn3nc(SCC(=O)NC4CCCCC4)ccc3n2)cc1	SENP7 inh 61 | SENP8 confirm inactive | SENP6 conf inactive | SENP7 confirm inactive | Casp3 SENP sel inactive | SENP luc ctr inactive
COc1ccc(C(=O)N/C(=C\c2cn(C)c3ccccc23)C(=O)N2CCOCC2)cc1	none
